According to ChEMBL document CHEMBL3632609, “Hederagenin as a triterpene template for the development of new antitumor compounds” (Eur J Med Chem, 2015):
Activity calls are given as the source filed them. No cut-off for these calls is given here.

Legend:
Assay type in all cases: functional, cell-based
[1] = test system: 8505C; assay: Cytotoxicity against human 8505C cells assessed as cell survival after 96 hrs by sulforhodamine B assay
Method in brief: (§1)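 Cells in exponential growth were seeded at densities that avoided confluence and, after 24 h, exposed to serial compound dilutions (0-30 μM, DMSO ≤0.5% final) for 96 h. Cells were then fixed with 10% TCA at 4 °C, washed with water, and stained with 0.4% SRB for about 20 min. Excess dye was removed with 1% acetic acid, bound dye was taken up in 10 mM Tris base, and absorbance was read at 570 nm.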

[2] = test system: MCF7; assay: Cytotoxicity against human MCF7 cells assessed as cell survival after 96 hrs by sulforhodamine B assay; details: MCF7, 96 h; method in brief: as §1
[3] = test system: A549; assay: Cytotoxicity against human A549 cells assessed as cell survival after 96 hrs by sulforhodamine B assay; details: A549, 96 h; method in brief: as §1
[4] = test system: A2780; assay: Cytotoxicity against human A2780 cells assessed as cell survival after 96 hrs by sulforhodamine B assay; details: A2780, 96 h; method in brief: as §1
[5] = test system: HT-29; assay: Cytotoxicity against human HT-29 cells assessed as cell survival after 96 hrs by sulforhodamine B assay; details: HT-29, 96 h; method in brief: as §1
[6] = test system: A2780; assay: Induction of apoptosis in human A2780 cells at EC90 after 48 hrs by acridine orange/propidium iodide staining-based fluorescence microscopic analysis
Method in brief: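 The supernatant cells were pelleted, washed in PBS, resuspended in PBS, mixed with acridine orange/propidium iodide, and examined under a fluorescence microscope, with green-fluorescent cells scored as undergoing controlled death and orange cells as necrotic.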

[7] = Cytotoxicity against human 518A2 cells assessed as cell survival after 96 hrs by sulforhodamine B assay; details: 518A2, 96 h; method in brief: as §1

CC1(C)CC[C@]2(C(=O)NCCN3CCCC3)CC[C@]3(C)C(=CC[C@@H]4[C@@]5(C)CC[C@H](O)[C@@](C)(CO)[C@@H]5CC[C@]43C)[C@@H]2C1
EC50 [1]: 1800 nM
EC50 [2]: 3700 nM
EC50 [3]: 1900 nM
EC50 [4]: 1100 nM
EC50 [5]: 1200 nM
Activity [6]: Active
EC50 [7]: 2000 nM
